# Results taken from ChEMBL document CHEMBL4038304, “Chiral Indolylarylsulfone Non-Nucleoside Reverse Transcriptase Inhibitors as New Potent and Broad Spectrum Anti-HIV-1 Agents” (J Med Chem, 2017).
# The source made the active and inactive calls. The rule behind the calls is not given here.
# Columns and labels:
# [1] = Cytotoxicity against human MT4 cells assessed as cell viability by MTT assay; type: cell-based
# Procedure, shortened: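 Uninfected MT-4 cells scored for viability by MTT. […] Values are means of two to three independent experiments, each run in triplicate.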
# [2] = test system: Human immunodeficiency virus 1; experiment: Antiviral activity against HIV1 NL4-3 infected in human […] cells assessed as protection against virus-induced cytopathic effect measured on day 5 post infection by MTT assay; type: functional, cell-based; conditions: Human immunodeficiency virus 1, NL4-3, 120 h
# Procedure, shortened: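 Values are means of two to three independent experiments, each run in triplicate. The lowest detectable concentration is reported where activity fell below the assay limit.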
# [3] = test system: Human immunodeficiency virus 1; experiment: Antiviral activity against HIV1 harboring reverse transcriptase K103N mutant infected in human […] cells assessed as protection against virus-induced cytopathic effect measured on day 5 post infection by MTT assay; type: functional, cell-based; conditions: Human immunodeficiency virus 1, 120 h
# [4] = test system: Human immunodeficiency virus 1; experiment: Antiviral activity against HIV1 harboring reverse transcriptase Y181C mutant infected in human […] cells assessed as protection against virus-induced cytopathic effect measured on day 5 post infection by MTT assay; type: functional, cell-based; conditions: Human immunodeficiency virus 1, 120 h
# [5] = test system: Human immunodeficiency virus 1; experiment: Antiviral activity against HIV1 harboring reverse transcriptase Y188L mutant infected in human […] cells assessed as protection against virus-induced cytopathic effect measured on day 5 post infection by MTT assay; type: functional, cell-based; conditions: Human immunodeficiency virus 1, 120 h
# [6] = test system: Human immunodeficiency virus 1; experiment: Antiviral activity against HIV1 harboring reverse transcriptase K103N /[…] double mutant infected in human […] cells assessed as protection against virus-induced cytopathic effect measured on day 5 post infection by MTT assay; type: functional, cell-based; conditions: Human immunodeficiency virus 1, 120 h
# [7] = test system: BV-2; experiment: Antineuroinflammatory activity in C57BL/6 mouse BV2 cells assessed as inhibition of LPS-induced nitric oxide production at 1 to 10 uM after 24 hrs by Griess assay; type: functional, cell-based
# [8] = test system: BV-2; experiment: Downregulation of iNOS mRNA levels in C57BL/6 mouse BV2 cells at 1000 nM after 24 hrs by RT-PCR assay; type: functional, cell-based
# [9] = test system: BV-2; experiment: Effect on CD163 mRNA levels in C57BL/6 mouse BV2 cells at 1000 nM after 24 hrs by RT-PCR assay; type: functional, cell-based
# [10] = test system: BV-2; experiment: Effect on fizz mRNA levels in C57BL/6 mouse BV2 cells at 1000 nM after 24 hrs by RT-PCR assay; type: functional, cell-based
# [11] = test system: BV-2; experiment: Cytotoxicity against C57BL/6 mouse BV2 cells assessed as effect on cell proliferation rate at 10 to 10000 nM up to 48 hrs by MTT assay; type: cell-based; conditions: bv-2, 48 h, 10 µM
# Procedure, shortened: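 BV2 microglial cells cultured with compound at 10, 102, 103 and 104 nM, then proliferation rate measured.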
# [12] = test system: hippocampal neurons (Mus musculus); experiment: Neuroprotective activity against glutamate-induced excitotoxicity in C57BL/6 mouse hippocampal neurons assessed as increase in cell viability at 1000 nM preincubated for 30 mins followed by reincubation in conditioned culture media for 18 hrs in presence of glutamate by hemacytometric analysis
# [13] = molecular target: Human immunodeficiency virus type 1 reverse transcriptase (Human immunodeficiency virus 1, UniProt Q72547); experiment: Inhibition of HIV1 NL4-3 reverse transcriptase His-tagged p66/p51 associated RNA dependent DNA polymerase activity expressed in Escherichia coli assessed as reduction in [3H]dTTP incorporation using poly(rA)/oligo(dT) as template/primer by scintillation counting analysis
# [14] = molecular target: Human immunodeficiency virus type 1 reverse transcriptase (Human immunodeficiency virus 1, UniProt Q72547, Y181I); experiment: Inhibition of HIV1 reverse transcriptase p66 Y181I mutant associated RNA dependent DNA polymerase activity expressed in Escherichia coli assessed as reduction in [3H]dTTP incorporation using poly(rA)/oligo(dT) as template/primer by scintillation counting analysis
# [15] = Inhibition of HIV1 reverse transcriptase p66 K103N/[…] double mutant associated RNA dependent DNA polymerase activity expressed in Escherichia coli assessed as reduction in [3H]dTTP incorporation using poly(rA)/oligo(dT) as template/primer by scintillation counting analysis; set-up: species or system Human immunodeficiency virus 1
# [16] = molecular target: Human immunodeficiency virus type 1 reverse transcriptase (Human immunodeficiency virus 1, UniProt Q72547, Y181C); experiment: Inhibition of HIV1 reverse transcriptase p66 Y181C mutant associated RNA dependent DNA polymerase activity expressed in Escherichia coli assessed as reduction in [3H]dTTP incorporation using poly(rA)/oligo(dT) as template/primer by scintillation counting analysis
# [17] = Selectivity index, ratio of CC50 for human MT4 cells to EC50 for HIV1 NL4-3 infected in human MT4 cells; type: toxicity, cell-based; conditions: read-out: Ratio CC50/EC50
# Procedure, shortened: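 SI computed as CC50/EC50, using the MTT-based CC50 in uninfected MT-4 cells and the MTT-based EC50 against HIV-1 NL4-3-induced cell death in MT-4 cells. Experiments were run in triplicate, two to three times.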
# [18] = test system: Human immunodeficiency virus 1; experiment: Ratio of EC50 for HIV-1 harboring reverse transcriptase K103N mutant infected in human MT4 cells to EC50 for HIV1 NL4-3 infected in human MT4 cells; type: functional
# Procedure, shortened: (§1)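 Fold change calculated as EC50 against the stated resistant mutant HIV-1 strain divided by EC50 against wild-type NL4-3. Both EC50s come from MTT read-out of virus-induced death in MT-4 cells, mean of two to three independent experiments each in triplicate.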
# [19] = test system: Human immunodeficiency virus 1; experiment: Ratio of EC50 for HIV-1 harboring reverse transcriptase Y181C mutant infected in human MT4 cells to EC50 for HIV1 NL4-3 infected in human MT4 cells; type: functional; procedure, shortened: as §1
# [20] = test system: Human immunodeficiency virus 1; experiment: Ratio of EC50 for HIV-1 harboring reverse transcriptase Y188L mutant infected in human MT4 cells to EC50 for HIV1 NL4-3 infected in human MT4 cells; type: functional; procedure, shortened: as §1
# [21] = test system: Human immunodeficiency virus 1; experiment: Ratio of EC50 for HIV-1 harboring reverse transcriptase K103N/[…] double mutant infected in human MT4 cells to EC50 for HIV1 NL4-3 infected in human MT4 cells; type: functional; procedure, shortened: as §1
# [22] = molecular target: Human immunodeficiency virus type 1 reverse transcriptase (Human immunodeficiency virus 1, UniProt Q72547, K103N); experiment: Inhibition of HIV1 reverse transcriptase p66 K103N mutant associated RNA dependent DNA polymerase activity expressed in Escherichia coli assessed as reduction in [3H]dTTP incorporation using poly(rA)/oligo(dT) as template/primer by scintillation counting analysis
# [23] = test system: BV-2; experiment: Downregulation of CD86 mRNA levels in C57BL/6 mouse BV2 cells at 1000 nM after 24 hrs by RT-PCR assay; type: functional, cell-based
SMILES,CC50 [1] [nM],EC50 [2] [nM],EC50 [3] [nM],EC50 [4] [nM],EC50 [5] [nM],EC50 [6] [nM],IC50 [13] [nM],IC50 [14] [nM],IC50 [15] [nM],IC50 [16] [nM],selectivity ratio [17],Ratio EC50 [18],Ratio EC50 [19],Ratio EC50 [20],Ratio EC50 [21],IC50 [22] [nM],other results
O=C1Nc2ccc(Cl)cc2[C@@](C#CC2CC2)(C(F)(F)F)O1 [EFAVIRENZ],> 15800,15.9,130,160,760,> 317,–,–,–,–,–,–,–,–,–,–,Activity [7]: Active; Activity [8]: Active; Activity [9]: inactive; Activity [10]: inactive; Activity [11]: Non-Toxic; Activity [12]: inactive
Cc1cc(C)cc(S(=O)(=O)c2c(C(=O)N[C@@H](C)c3ccccc3F)[nH]c3ccc(Cl)cc23)c1,–,0.7,103,680,> 51600,> 51600,175,17200,> 10000,17200,–,–,–,–,–,–,–
Cc1cc(C)cc(S(=O)(=O)c2c(C(=O)NCC(=O)NCc3ccncn3)[nH]c3ccc(Cl)cc23)c1,> 48800,0.6,19.6,0.6,449,2300,202,529,835,–,> 81400,33,1,>743,>3842,548,–
Cc1cc(C)cc(S(=O)(=O)c2c(C(=O)NC(C)C(=O)NCc3ccncc3)[nH]c3ccc(Cl)cc23)c1 (racemic),19500,0.2,1.9,21,819,838,–,–,–,–,102000,52,105,4095,4190,–,Activity [7]: Active; Activity [8]: Active; Activity [23]: Active; Activity [9]: inactive; Activity [10]: inactive; Activity [11]: Non-Toxic; Activity [12]: Active
Cc1cc(C)cc(S(=O)(=O)c2c(C(=O)N[C@H](C)C(=O)NCc3ccncc3)[nH]c3ccc(Cl)cc23)c1,–,0.7,114,181,> 23100,7120,13000,61000,> 200000,61000,–,–,–,–,–,> 50000,–
Cc1cc(C)cc(S(=O)(=O)c2c(C(=O)N[C@@H](C)C(=O)NCc3ccncc3)[nH]c3ccc(Cl)cc23)c1,–,0.7,0.7,0.7,666,857,506,870,> 40000,870,–,–,–,–,–,417,–
Cc1cc(C)cc(S(=O)(=O)c2c(C(=O)N[C@H](C)c3ccccc3F)[nH]c3ccc(Cl)cc23)c1,–,0.7,0.7,0.7,165,2490,87,456,222,456,–,–,–,–,–,228,–
Cc1cc(C)cc(S(=O)(=O)c2c(C(=O)NCc3cccc(N)c3)[nH]c3ccc(Cl)cc23)c1,> 53400,0.7,0.7,0.7,24,86,41,64,35,–,> 76300,1,1,34,123,66,–
